High-throughput results (PubChem)
Hits are enriched below; roughly 1.9% of the tested compounds scored in any of these assays.
DENV2 CPE = inhibitors of DENV2 cytopathic effect | CPE inhibition, % at 9.99 µM | 350,000 tested, 1.7% active | DENV2-infected cells, cytopathic effect rescue, plate reader; in the data active = CPE inhibition above about 20%, passing the limit was not always enough; inconclusive = no clear call, values can overlap the other calls; tested in BHK-21 cells;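 note: 0% = median of neutral control wells and 100% = median of positive control wells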
Cneo AK release = causes C. neoformans cell lysis; lysis activity, % at 15 µM; 360,000 tested, 0.2% active; AID 651654; adenylate kinase release luminescence, 4 h; normalised: neutral wells 0, clomiphene wells 100;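 active = mean lysis activity across replicates of at least 80%, whatever share of replicates individually reach that level; inactive = mean lysis activity below 80%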
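Material – Cryptococcus neoformans yeast cells · Quantity – 5 × 10^6 yeast cells/mL · Buffer or medium – YPD medium · Compound – single dose · Timing – 4 h static compound exposure, 37 °C, read 1 h post-reagent · Signal – adenylate kinase release luminescence · Read-out basis – lysis from increased AK signal · Benchmarks – Clomiphene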
CFTR F508del cor = correctors of CFTR F508del function in bronchial epithelial cells. 350,000 tested, 0.36% active. AID 720511. activity (quench increase), % at 7.58 µM. CFBE cells, YFP halide quenching; stimulated with forskolin plus potentiator P3; % fluorescence drop versus neutral controls;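 active = mean added fluorescence quench of at least 8% versus neutral control, with both replicates also reaching 8%; inconclusive = only one of the mean or replicate conditions met; inactive = mean below 8% and not both replicates reaching 8%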;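 note: cells transiently co-express mutant CFTR-F508del with the halide-sensitive YFP; corrector assay measuring rescue of mutant channel to the surface after 24 h compound exposure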
XiGFP reactiv = reactivates the inactive X chromosome in mouse fibroblasts; XiGFP mouse fibroblasts, % GFP-positive cells imaging, 3 d; cells co-treated with 5-aza-dC sensitizer; scaled so ellipticine positive control = 100%; activation, % at 7.58 µM; 360,000 tested, 0.055% active; AID 743238;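 active = mean normalized replicate activation at least 10% and every replicate at or above 10%; inconclusive = only one of the two criteria met; inactive = mean below 10% and not all replicates reach 10%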;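 note: 0% = median of on-plate neutral control wells and 100% = ellipticine 6 µM median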
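Material: XiGFP fibroblasts, SV40-immortalized; Buffer or medium: DMEM containing 5-aza-dC; Compound dosing: single point; Times: 3 days compound exposure.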
PGC1a acetyl inh = modulators of PGC1a acetylation. U2OS PGC1a acetylation, AlphaScreen anti-acetyl-lysine; with virally co-expressed GCN5 acetyltransferase. inhibition, % at 15.6 µM. 350,000 tested, 0.17% active;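 active = every replicate shows inhibition of at least 40%; inconclusive = mean inhibition at least 40% but some replicate below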;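 note: 0% = neutral control wells and 100% = positive control wells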
FN deposition inh = fibronectin deposition inhibition; AH1F fibroblasts, Alexa488-fibronectin deposition fluorescence, overnight; inhibition, % at 12.6 µM; 350,000 tested, 0.086% active; AID 743247;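 active = mean inhibition across replicates of 30% or more, regardless of how many single replicates reach that level; inconclusive = mean under 30% yet at least half of replicates reach 30%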;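 note: positive control wells lacked labelled fibronectin entirely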
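test system = AH1F fibroblasts assembling fluorescent fibronectin matrix | quantity = 10000 AH1F cells per well | buffer or medium = DMEM plus 2% serum, read in PBS | doses = single dose, pinned | incubation = 1 h cell attachment, overnight exposure to compound and label | detection = fluorescence at 485 nm excitation, 525 nm emission | read-out basis = inhibition from reduced deposited-fibronectin fluorescence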
* marks the source's active call; other numbers are inactive results; ? = inconclusive; . = not tested or not shown.

SMILES | DENV2 CPE | Cneo AK release | CFTR F508del cor | XiGFP reactiv | PGC1a acetyl inh | FN deposition inh
C[C@@H]1CCCCO[C@@H](CN(C)S(C)(=O)=O)[C@H](C)CN([C@@H](C)CO)C(=O)c2cc(NS(=O)(=O)c3ccc(Cl)cc3)ccc2O1 | 84* | -4 | 0 | 0 | -15 | -1
C[C@@H]1CN([C@H](C)CO)C(=O)c2cc(-c3ccc(C#N)cc3)cnc2O[C@H]1CN(C)C(=O)CC1CC1 | 4 | -1 | -2 | 0 | . | .
COC(=O)[C@H](Cc1ccccc1)NCCCn1cnc(C(=O)Nc2ccc(C)c(C)c2)n1 | -11 | -2 | -2 | 0 | -3 | 4
O=C(NC[C@@H]1CC[C@@H]2[C@@H](CN2Cc2cccc(Cl)c2)O1)C1CCC1 | 17 | . | -3 | . | -1 | .
O=C(NCC[C@@H]1CC[C@@H](NS(=O)(=O)c2cccc(F)c2)[C@@H](CO)O1)Nc1cc(F)ccc1F | 24* | -1 | -5 | -1 | -15 | .
C[C@H]1CN([C@@H](C)CO)C(=O)c2cc(NC(=O)Nc3ccc(F)cc3)ccc2O[C@H]1CN(C)C | -1 | -7 | 2 | 0 | -1 | .
O=C(NCc1ccc(F)cc1)C1C2C=CC3(CN(Cc4cccnc4)C(=O)C13)O2 (configuration not stated) | . | 116* | . | . | 3 | 7
Cc1noc(C)c1NC(=O)Nc1cccc2c1O[C@@H](CN(C)Cc1ccc(C(=O)O)cc1)[C@H](C)CN([C@H](C)CO)C2=O | 8 | 3 | 0 | 1 | 18 | .
COc1ccc(Cl)cc1Nc1nc(-c2sc(NC(=O)C(C)(C)C)nc2C)cs1 | . | -1 | 8.7* | 0 | 9 | -13
NS(=O)(=O)c1ccc2nc(NC(=O)c3ccc4c(c3)OCCO4)sc2c1 | 17 | 3 | 8.9* | 0 | 1 | -3
COCC(=O)N[C@@H]1CC[C@H](CC(=O)NCc2ccc(Cl)cc2)O[C@H]1CO | 3 | -1 | 1 | 0 | -8 | -7
CCOc1ccc(NC(=O)c2nn(C)c(C(=O)Nc3ccc(OCC)cc3)c2[N+](=O)[O-])cc1 | 34* | -1 | -2 | 0 | -12 | 0
O=C(C[C@@H]1C[C@@H]2c3cc(NC(=O)Cc4ccncc4)ccc3O[C@@H]2[C@H](CO)O1)NCC1CC1 | -6 | 9 | 1 | 0 | -5 | -1
CO[C@H]1CN(C)C(=O)c2ccc(NC(=O)c3ccc(Oc4ccccc4)cc3)cc2OC[C@@H](C)NC[C@H]1C | 31* | 0 | -4 | 0 | -16 | -12
COCC(=O)N1CCCCN2[C@@H](CO)[C@H](c3ccc(C#Cc4ccccc4)cc3)[C@@H]2C1 | 12 | 1 | -1 | 0 | 3 | .
COc1ccccc1/C=C(/C(=O)OCC(=O)Nc1ccccc1C)c1ccccc1 | 11 | 1 | 0 | 0 | . | 4
COc1ccc(N2C(=O)C(CC(N)=O)N(NC(=O)c3cccc(OC)c3)C2=S)cc1 (configuration not stated) | 31* | . | 0 | 0 | -2 | -4
CC(C)CC#Cc1cnc2c(c1)C(=O)N([C@H](C)CO)C[C@@H](C)[C@@H](CN(C)C(=O)c1ccc3c(c1)OCO3)O2 | -2 | 89* | 2 | -1 | 1 | .
CCNC(=O)[C@H]1[C@H](CO)[C@H]2Cn3c(ccc(-c4cccc(OC)c4)c3=O)[C@H]2N1S(C)(=O)=O | 28* | -2 | . | 0 | . | .
O=C(NC1CCCCC1)[C@H]1[C@H](CO)[C@H]2Cn3c(cccc3=O)[C@@H]1N2Cc1cccnc1 | 10 | 27 | . | 0 | . | -11
CCOc1ccccc1NC(=O)c1ccc2ccccc2c1 | ? | 0 | 3 | 0 | 88* | -1
COc1cc(OC)c2c(-c3cccc(-c4ccc(C#N)cc4)c3)cc(=O)oc2c1 | -1 | 3 | 1 | 0 | -4 | -9
CCN1C(=O)[C@@H]2Cc3c([nH]c4ccccc34)C(c3cc(OC)c(OC)c(OC)c3)N2C1=S (some centres not stated) | 6 | 5 | -2 | 26* | -8 | -11
COc1ccc(CN2C[C@H](C)[C@@H](OC)CN(C)C(=O)c3ccc(NC(=O)c4nc5ccccc5s4)cc3OC[C@@H]2C)cc1 | -4 | -55 | 1 | 0 | -12 | 9
Cc1ccc(C(=O)Nc2ccc3ncccc3c2)cc1 | 3 | 129* | -1 | 0 | . | 1
SMILES | DENV2 CPE | Cneo AK release | CFTR F508del cor | XiGFP reactiv | PGC1a acetyl inh | FN deposition inh
O=C(C[C@@H]1CC[C@H]2NC[C@@H](O)COC[C@@H]2O1)Nc1ccccc1 | -5 | 1 | -1 | 0 | -4 | 4
Cc1ccc(-c2ccc([C@H]3[C@@H](CO)N4CCCCN(C(=O)Nc5cccc(F)c5)C[C@H]34)cc2)cc1 | -11 | 9 | 8.0* | 0 | -26 | .
CCC(=O)N1[C@@H]2Cn3c(ccc(C4=CCCC4)c3=O)[C@H]1[C@@H](C(=O)N[C@@H](C)c1ccccc1)[C@@H]2CO | -14 | 4 | -2 | 0 | . | .
COc1ccc(Cl)cc1NC(=O)CSc1nc(Nc2ccccc2)nc(N2CCOCC2)n1 | -9 | 0 | -1 | 0 | . | 31*
C[C@H]1CN([C@@H](C)CO)C(=O)c2cc(NC(=O)Nc3cccc4ccccc34)ccc2O[C@@H]1CN(C)C(=O)Nc1ccc(C(F)(F)F)cc1 | 0 | 90* | 1 | 0 | 18 | .
O=C(c1cnccn1)N1CC(=O)N2[C@H](C1)[C@H](c1ccc(C#CC3CCCC3)cc1)[C@@H]2CO | -1 | . | 0 | 0 | . | -9
C=CCN=c1scc(-c2ccc3c(c2)NC(=O)CO3)n1/N=C(\C)c1ccccn1 | -3 | . | 8.7* | 0 | 7 | .
C[C@@H]1CN([C@@H](C)CO)C(=O)c2cc(NC(=O)C3CCCCC3)ccc2O[C@H]1CN(C)Cc1ccc2c(c1)OCO2 | -7 | 42 | 0 | 0 | 5 | 1
C[C@@H]1CN([C@H](C)CO)C(=O)c2cc(NS(=O)(=O)c3cccs3)ccc2O[C@H]1CN(C)Cc1ccc(Cl)c(Cl)c1 | 17 | -1 | -1 | 0 | -1 | .
CCCNC(=O)N(C)C[C@@H]1Oc2ncc(C#CC3CCCCC3)cc2C(=O)N([C@H](C)CO)C[C@@H]1C | -9 | 106* | 0 | 0 | -15 | -11
Nc1nc2ccccc2n1Cc1ccc(Cl)c(Cl)c1 | 33* | 0 | 1 | 0 | . | 6
COCC(=O)Nc1ccc2c(c1)C(=O)N(C)C[C@@H](OC)[C@H](C)CN(C(C)=O)[C@H](C)CO2 | 102* | -1 | 0 | 0 | 1 | 3
